# From PubChem
# GASC-1 inh: inhibitors of GASC-1 histone demethylase, primary screen, biochemical, fluorescence, DELFIA europium; Lysine-specific demethylase 4C (Homo sapiens), Q9H3R0; GST-JMJD2C(1-420) H3K9me3 demethylation; inhibition, % at 2.35 µM; actives 0.069% (n = 330,000);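 active means more than half of a compound's replicate wells show inhibition beyond 50%, single wells judged on their own value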;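 further: signal counts dimethyl H3K9 product captured on neutravidin plate; 0% = median of DMSO wells and 100% = 0.3 times that DMSO median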
# Target sequence (Q9H3R0 1-420 limits assumed): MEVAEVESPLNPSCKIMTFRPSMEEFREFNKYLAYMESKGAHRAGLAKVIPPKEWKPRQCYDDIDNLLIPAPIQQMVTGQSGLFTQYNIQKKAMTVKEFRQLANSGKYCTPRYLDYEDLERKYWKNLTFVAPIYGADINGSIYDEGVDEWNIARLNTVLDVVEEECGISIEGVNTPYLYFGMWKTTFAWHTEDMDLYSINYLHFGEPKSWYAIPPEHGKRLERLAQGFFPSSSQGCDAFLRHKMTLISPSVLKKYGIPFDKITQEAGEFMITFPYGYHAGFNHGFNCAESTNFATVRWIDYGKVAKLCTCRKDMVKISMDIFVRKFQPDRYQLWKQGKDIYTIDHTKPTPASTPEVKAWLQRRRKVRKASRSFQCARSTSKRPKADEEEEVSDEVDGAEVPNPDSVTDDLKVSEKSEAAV
# T cell HTS: modulators of CD8 T cell-vesicle binding, primary screen, mouse 2C CD8+ T cells, flow cytometry | response (vesicle binding), % at 7 µM | actives 0.068% (n = 330,000) | 2C CD8+ T cell-vesicle binding; hits give low values;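 active means response, share of CD8 T cells binding vesicles, and their 90th percentile fluorescence all below set limits, cut at about 80% in these data, passing the limit was not always enough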;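 further: values below 100% mean blocked vesicle binding to the CD8+ T cells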
#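 Assay system: 2C TCR transgenic mouse naive CD8+ T cells, MACS-purified | Read-out: CD8+ gate FL2 mean fluorescence as % of same-row positive control | Signal: High-throughput flow cytometry with anti-B7-1 and anti-CD8 staining | Timing: Binding step 1.5 h, 37 °C, antibody labelling 20 min, ice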
# HIF act: HIF pathway transcriptional activators, primary screen, cell-based, U2OS HRE-luciferase, luminescence; U2OS HRE-luciferase reporter; normalized: DMSO 0%, desferrioxamine 100%; activation, % at 7.5 µM (by protocol); actives 0.32% (n = 300,000); AID 1910, 2009;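 active means mean activation of at least 10% of the iron chelator positive control signal, with at least half of replicates also reaching 10%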
# SUMO Mot1 rescue: yeast Mot1-301 growth rescue at high temperature, primary screen, SUMOylation pathway inhibitor project, S. cerevisiae, ATP luminescence, 38.5C; actives 1% (n = 320,000); growth rescue, % at 18.8 µM; S. cerevisiae Mot1-301 growth rescue; percent above DMSO median, 100 means doubled; AID 2716, 2010;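 active means every valid replicate shows activation above 250% relative to neutral control wells; inactive means the rest, any valid replicate at or below 250%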;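 further: OY570 slx delta 5 strain wells were the positive control but not used for scaling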
# Yeast Mot1 SUMO: growth restoration of Mot1-301 yeast on galactose, dose response, SUMO pathway inhibitor project, whole organism, S. cerevisiae, ATP luminescence, cherry-picked samples. AID 493004, 2010. 2,300 tested, under 10 active. growth activity, percent, % at 42 µM. shares compounds with SUMO Mot1 rescue. S. cerevisiae Mot1-301 galactose growth, 24 h; -100 = growth of slx-deleted rescue strain;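 active means Signal drops as the depositor expects, and the fitted half-maximal dose is no more than ten times the top valid tested dose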;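 further: more negative values mean stronger growth rescue toward the control strain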
# Numbers without * were called inactive; · = no result given; + = active, no number. A selection: hits, their analogues and other compounds. The true share with any hit is near 1.4%.
SMILES,GASC-1 inh,T cell HTS,HIF act,SUMO Mot1 rescue,Yeast Mot1 SUMO
Cc1cc(C)c2cc(C(=O)Nc3ccccc3)[nH]c2c1,-27,796,4,25,·
CSc1nnc2c3cc(C)ccc3n(Cc3ccccc3)c2n1,1,425,0,910*,0
Cc1ccsc1C(=O)NCCc1ccc(S(N)(=O)=O)cc1,13,243,0,765*,0
CCOC(=O)c1cc2sc(C)cc2n1CC(=O)Nc1ccc2c(c1)OCCO2,-13,·,1,784*,0
CCc1ccc2c(c1)C(c1ccc([N+](=O)[O-])cc1)=NNC(c1ccc(C)cc1)=N2,5,146,0,407*,0
O=[N+]([O-])c1cncc([N+](=O)[O-])c1Nc1cccc(O)c1,-9,273,-1,-15,·
COc1cccc(C(=O)NCc2ccc(-c3nc4ccccc4s3)cc2)c1,3,366,0,375*,0
CCCCOCCCNS(=O)(=O)Cc1ccccc1,14,169,0,366*,0
N#Cc1ccc2[nH]c(CO)c(-c3ccccc3)c2c1,-3,457,-1,+,-1
CCOc1ccc(S(=O)(=O)N2CCN(C(=O)C3CCC3)CC2)cc1,0,308,0,18,·
CCc1ccc2nc(-c3cccc(C)c3)nc(SCC(=O)NCC3CCCO3)c2c1 (centres undefined),6,414,0,404*,0
CCCc1nc(NCc2ccccc2)c(C#N)c2c1CCCC2,6,149,0,789*,0
CC(=O)N1CCN(CC(O)COc2ccc(OCc3ccccc3)cc2)CC1 (centres undefined),4,218,0,402*,0
CC1CCCCN1C(=O)CN1CCN(S(=O)(=O)c2ccc(Br)cc2Cl)CC1 (centres undefined),-1,281,·,-2,·
Cc1cccnc1NC(=O)Nc1cccc(Cl)c1,3,273,3,9,·
O=C(CNC(=O)c1cccs1)Nc1ccc(N2CCOCC2)cc1,12,437,·,2,·
COc1ccc(CCNC(=O)Cn2nnc(-c3ccc(N4CCOCC4)cc3)n2)cc1OC,4,374,1,710*,0
O=C(CSc1ccc(-c2ccccn2)nn1)NCc1ccc(Cl)cc1,-3,158,0,-25,·
Cc1ccc(F)cc1CNC(=O)C1CCC(=O)N(CCCN2CCCC2=O)C1 (centres undefined),-6,490,1,-3,·
CN(C)S(=O)(=O)c1cccc(C(=O)Nc2ccccc2C(=O)NC2CC2)c1,-1,381,·,-23,·
CC1CCN(C(=O)Cn2cnc3c2c(=O)n(C)c(=O)n3C)c2ccccc2S1 (centres undefined),-41,433,0,761*,0
CCN1CCN(CC(=O)Nc2ccc(C)cc2C)C(=O)C1=O,0,204,0,6,·
CCCNC(=O)Cn1nc(C)n2c(cc3cc(F)ccc32)c1=O,-3,182,-25,+,0
COC(=O)[C@H](Cc1ccccc1)NC(=O)N1CCN(c2ccc(F)cc2)CC1,-3,105,0,61,·
Cc1cc(-c2ccc(C(C)C)c(S(=O)(=O)N3CC(=O)Nc4ccccc43)c2)on1,-5,101,-1,581*,-1
SMILES,GASC-1 inh,T cell HTS,HIF act,SUMO Mot1 rescue,Yeast Mot1 SUMO
COc1c(C)cc(S(=O)(=O)NC2CC(C)(C)NC(C)(C)C2)c(C)c1C,-5,162,-3,687*,1
Fc1cccc(Cc2noc(CN3CCC(c4ccncc4)CC3)n2)c1,6,99,0,-21,·
COc1cc(C2NC(=O)NC(C)=C2[N+](=O)[O-])cc(OC)c1OC (centres undefined),10,194,0,-3,·
O=C(NCCN1CCN(C(=O)c2ccc([N+](=O)[O-])cc2)CC1)C(=O)Nc1ccc(F)cc1,30,443,0,-8,·
COc1ccc(NC2=C(C)C(=O)CC2)cc1,-13,211,0,594*,0
C=CC[C@H](CC(=O)NCCO)C(=O)N[C@H](COC(=O)[C@@H](CC=C)Cc1ccc(F)cc1)C(C)(C)C,·,221,·,·,·
